Laboratory results published in ChEMBL document CHEMBL5303300, “EUbOPEN Chemogenomics Library - Multiplex” (2023).
Where “and” joins values, the source holds several entries; their conditions need not be identical. Equal entries are not always repeated.

Columns and labels:
U2OS = test: Multiplex assay against U2OS; type: toxicity, cell-based; conditions: human, number of replicates 2
Procedure, shortened: (§1)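 Cells stained live at seeding with Hoechst33342, BioTracker Green Microtubule Cytoskeleton Dye, MitoTracker Red and Annexin V Alexa Fluor 680 were imaged on a CQ1 microscope at 37°C and 5% CO2 after compound addition. Their classification by CellPathfinder machine-learning gating ran from Hoechst high-intensity objects versus normal cells, to healthy, pyknosed or fragmented nuclei among normal cells, to mitotic or apoptotic among pyknosed cells. Tubulin, mitochondrial-mass and membrane-permeability phenotypes are per cents of healthy-nucleus cells.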

HEK-293T = test: Multiplex assay against HEK293T; type: toxicity, cell-based; conditions: human, number of replicates 2; procedure, shortened: as §1
[1] = 12 h, 1 µM, compound concentration 1 uM
[2] = 12 h, 10 µM, compound concentration 10 uM
[3] = 24 h, 1 µM, compound concentration 1 uM
[4] = 24 h, 10 µM, compound concentration 10 uM
[5] = 48 h, 1 µM, compound concentration 1 uM
[6] = 48 h, 10 µM, compound concentration 10 uM

Cc1onc(-c2ccccc2Cl)c1C(=O)N(C)c1ccc(Cl)cc1
Population Apoptotic (%) (U2OS; [1]): 60% and 64% | Population Healthy Nuclei (%) (U2OS; [1]): 57% and 80% | Population Hoechst High Intensity Objects (%) (U2OS; [1]): 0% | Population Mitochondria Different-Phenotype (%) (U2OS; [1]): 20% and 0% | Population Mitotic Cells (%) (U2OS; [1]): 40% and 35% | Population Normal (%) (U2OS; [1]): 100% | Population Pyknosed Nuclei (%) (U2OS; [1]): 14% and 17% | Population Tubulin-Different-Phenotype (%) (U2OS; [1]): 65% and 85% | Population Apoptotic (%) (U2OS; [2]): 33% and 73% | Population Healthy Nuclei (%) (U2OS; [2]): 52% and 83% | Population Hoechst High Intensity Objects (%) (U2OS; [2]): 0% | Population Membrane Permeable-Phenotype (%) (U2OS; [2]): 0% and 4% | Population Mitochondria Different-Phenotype (%) (U2OS; [2]): 0% | Population Mitotic Cells (%) (U2OS; [2]): 66% and 26% | Population Normal (%) (U2OS; [2]): 100% | Population Pyknosed Nuclei (%) (U2OS; [2]): 13% and 12% | Population Tubulin-Different-Phenotype (%) (U2OS; [2]): 88% and 70% | Population Apoptotic (%) (U2OS; [3]): 50% and 45% | Population Healthy Nuclei (%) (U2OS; [3]): 72% and 85% | Population Hoechst High Intensity Objects (%) (U2OS; [3]): 0% | Population Mitochondria Different-Phenotype (%) (U2OS; [3]): 13% and 0% | Population Mitotic Cells (%) (U2OS; [3]): 50% and 54% | Population Normal (%) (U2OS; [3]): 100% and 99% | Population Pyknosed Nuclei (%) (U2OS; [3]): 10% and 12% | Population Tubulin-Different-Phenotype (%) (U2OS; [3]): 68% and 86% | Population Apoptotic (%) (U2OS; [4]): 22% and 41% | Population Healthy Nuclei (%) (U2OS; [4]): 67% and 85% | Population Hoechst High Intensity Objects (%) (U2OS; [4]): 0% | Population Membrane Permeable-Phenotype (%) (U2OS; [4]): 3% | Population Mitochondria Different-Phenotype (%) (U2OS; [4]): 1% | Population Mitotic Cells (%) (U2OS; [4]): 77% and 58% | Population Normal (%) (U2OS; [4]): 100% | Population Pyknosed Nuclei (%) (U2OS; [4]): 9% and 10% | Population Tubulin-Different-Phenotype (%) (U2OS; [4]): 77% and 73% | Population Apoptotic (%) (U2OS; [5]): 60% and 56% | Population Healthy Nuclei (%) (U2OS; [5]): 75% and 91% | Population Hoechst High Intensity Objects (%) (U2OS; [5]): 0% | Population Membrane Permeable-Phenotype (%) (U2OS; [5]): 8% and 2% | Population Mitochondria Different-Phenotype (%) (U2OS; [5]): 3% and 0% | Population Mitotic Cells (%) (U2OS; [5]): 40% and 43% | Population Normal (%) (U2OS; [5]): 100% and 99% | Population Pyknosed Nuclei (%) (U2OS; [5]): 6% | Population Tubulin-Different-Phenotype (%) (U2OS; [5]): 74% and 88% | Population Apoptotic (%) (U2OS; [6]): 30% and 56% | Population Healthy Nuclei (%) (U2OS; [6]): 76% and 89% | Population Hoechst High Intensity Objects (%) (U2OS; [6]): 0% | Population Membrane Permeable-Phenotype (%) (U2OS; [6]): 0% and 1% | Population Mitochondria Different-Phenotype (%) (U2OS; [6]): 0% and 2% | Population Mitotic Cells (%) (U2OS; [6]): 70% and 43% | Population Normal (%) (U2OS; [6]): 100% | Population Pyknosed Nuclei (%) (U2OS; [6]): 7% and 9% | Population Tubulin-Different-Phenotype (%) (U2OS; [6]): 88% and 82% | Population Apoptotic (%) (HEK-293T; [1]): 39% and 47% | Population Fragmented Nuclei (%) (HEK-293T; [1]): 2% and 5% | Population Healthy Nuclei (%) (HEK-293T; [1]): 80% and 83% | Population Hoechst High Intensity Objects (%) (HEK-293T; [1]): 6% | Population Membrane Permeable-Phenotype (%) (HEK-293T; [1]): 2% and 1% | Population Mitochondria Different-Phenotype (%) (HEK-293T; [1]): 18% and 15% | Population Mitotic Cells (%) (HEK-293T; [1]): 60% and 52% | Population Normal (%) (HEK-293T; [1]): 93% | Population Pyknosed Nuclei (%) (HEK-293T; [1]): 16% and 11% | Population Tubulin-Different-Phenotype (%) (HEK-293T; [1]): 47% and 44% | Total Cell Count (HEK-293T; [1]): 587 and 613 | Population Apoptotic (%) (HEK-293T; [2]): 50% | Population Fragmented Nuclei (%) (HEK-293T; [2]): 3% | Population Healthy Nuclei (%) (HEK-293T; [2]): 81% and 84% | Population Hoechst High Intensity Objects (%) (HEK-293T; [2]): 5% and 7% | Population Membrane Permeable-Phenotype (%) (HEK-293T; [2]): 4% and 1% | Population Mitochondria Different-Phenotype (%) (HEK-293T; [2]): 26% and 20% | Population Mitotic Cells (%) (HEK-293T; [2]): 50% and 49% | Population Normal (%) (HEK-293T; [2]): 94% and 92% | Population Pyknosed Nuclei (%) (HEK-293T; [2]): 15% and 11% | Population Tubulin-Different-Phenotype (%) (HEK-293T; [2]): 77% and 55% | Total Cell Count (HEK-293T; [2]): 575 and 625 | Population Apoptotic (%) (HEK-293T; [3]): 44% and 42% | Population Fragmented Nuclei (%) (HEK-293T; [3]): 7% | Population Healthy Nuclei (%) (HEK-293T; [3]): 83% and 86% | Population Hoechst High Intensity Objects (%) (HEK-293T; [3]): 6% and 8% | Population Membrane Permeable-Phenotype (%) (HEK-293T; [3]): 2% | Population Mitochondria Different-Phenotype (%) (HEK-293T; [3]): 4% and 5% | Population Mitotic Cells (%) (HEK-293T; [3]): 55% and 57% | Population Normal (%) (HEK-293T; [3]): 93% and 91% | Population Pyknosed Nuclei (%) (HEK-293T; [3]): 9% and 6% | Population Tubulin-Different-Phenotype (%) (HEK-293T; [3]): 22% | Total Cell Count (HEK-293T; [3]): 896 and 976 | Population Apoptotic (%) (HEK-293T; [4]): 36% and 23% | Population Fragmented Nuclei (%) (HEK-293T; [4]): 5% and 6% | Population Healthy Nuclei (%) (HEK-293T; [4]): 84% and 85% | Population Hoechst High Intensity Objects (%) (HEK-293T; [4]): 5% and 8% | Population Membrane Permeable-Phenotype (%) (HEK-293T; [4]): 4% | Population Mitochondria Different-Phenotype (%) (HEK-293T; [4]): 14% and 5%
